# Data published in ChEMBL document CHEMBL1139141, “Structure-based design of benzylamino-acridine compounds as G-quadruplex DNA telomere targeting agents” (Bioorg Med Chem Lett, 2007).
# What was measured:
# Homo sapiens = species: Homo sapiens; experiment: Effect on human G-quadruplex DNA stability by FRET assay
# How it was run: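 Oligonucleotide F21T (21-mer d[GGG(TTAGGG)3], donor–acceptor end-labelled) annealed at 400 nM in 50 mM KCl, 10 mM cacodylic acid pH 7.4 (92° 2 min, cooled over 4 h); 200 nM final with ligand 0.10–10.00 µM. Fluorescence read at 0.5° steps, 30–100° at 1°/min, excitation 450–495, detection 515–545 nm; ΔTm from melting, triplicate.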
# A549 = experiment: Growth inhibition of human A549 cells by SRB assay; assay type: functional, cell-based
# DU-145 = experiment: Growth inhibition of human DU145 cells by SRB assay; assay type: functional, cell-based
# MCF7 = experiment: Growth inhibition of human MCF7 cells by SRB assay; assay type: functional, cell-based
# [1] = target: Telomerase reverse transcriptase (Homo sapiens, UniProt O14746); experiment: Inhibition of human telomerase by TRAP assay
# How it was run: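 Modified TRAP using A2780 ovarian carcinoma cell extract (1 µg protein) in 20 mM Tris-HCl pH 8.3, 68 mM KCl, 1.5 mM MgCl2, 1 mM EGTA, 0.05% Tween 20, 125 µM dNTPs, TS primer; 10 min at 30° with or without drug, heat-inactivated, then ACX primer PCR, 33 cycles. SYBR Green-stained PAGE products quantified by fluorescence; telEC50, triplicate.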
# Chain of Telomerase reverse transcriptase (O14746 whole entry): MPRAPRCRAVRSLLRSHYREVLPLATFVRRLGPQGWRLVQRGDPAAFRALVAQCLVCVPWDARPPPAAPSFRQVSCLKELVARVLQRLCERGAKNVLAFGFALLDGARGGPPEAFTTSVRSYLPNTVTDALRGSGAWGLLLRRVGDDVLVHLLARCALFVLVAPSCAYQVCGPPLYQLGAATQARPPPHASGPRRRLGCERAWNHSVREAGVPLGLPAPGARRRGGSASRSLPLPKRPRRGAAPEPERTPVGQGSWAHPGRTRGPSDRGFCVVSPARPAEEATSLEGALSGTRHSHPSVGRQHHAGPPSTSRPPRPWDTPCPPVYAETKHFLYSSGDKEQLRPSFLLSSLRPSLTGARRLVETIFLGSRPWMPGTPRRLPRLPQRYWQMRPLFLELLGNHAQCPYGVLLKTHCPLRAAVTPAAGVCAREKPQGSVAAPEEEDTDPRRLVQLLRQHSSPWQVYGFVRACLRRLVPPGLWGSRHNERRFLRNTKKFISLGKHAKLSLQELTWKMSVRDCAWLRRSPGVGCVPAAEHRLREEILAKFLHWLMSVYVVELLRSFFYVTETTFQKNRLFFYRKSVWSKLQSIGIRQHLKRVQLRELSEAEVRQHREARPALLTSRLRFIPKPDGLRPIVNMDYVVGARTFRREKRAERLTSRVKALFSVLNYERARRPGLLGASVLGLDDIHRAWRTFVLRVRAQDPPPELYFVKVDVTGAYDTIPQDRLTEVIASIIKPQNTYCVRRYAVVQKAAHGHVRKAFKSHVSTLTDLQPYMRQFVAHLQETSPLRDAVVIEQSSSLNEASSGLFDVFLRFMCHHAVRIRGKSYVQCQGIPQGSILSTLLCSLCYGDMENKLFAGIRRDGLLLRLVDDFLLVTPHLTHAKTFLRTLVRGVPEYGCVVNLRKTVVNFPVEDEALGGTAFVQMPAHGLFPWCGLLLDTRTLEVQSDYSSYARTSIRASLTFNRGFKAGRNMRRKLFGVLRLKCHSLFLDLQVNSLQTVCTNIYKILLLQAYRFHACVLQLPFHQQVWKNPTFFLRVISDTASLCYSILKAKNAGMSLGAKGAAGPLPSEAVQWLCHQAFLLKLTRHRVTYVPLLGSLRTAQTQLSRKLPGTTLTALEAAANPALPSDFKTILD
SMILES,ΔTm (Homo sapiens) [°C],IC50 (A549) [µM],IC50 (DU-145) [µM],IC50 (MCF7) [µM],EC50 [1] [µM]
O=C(CCN1CCCC1)Nc1ccc2c(NCc3cc(F)cc(C(F)(F)F)c3)c3ccc(NC(=O)CCN4CCCC4)cc3nc2c1,30.5,2,2.53,1,0.24
CN(C)c1ccc(Nc2c3ccc(NC(=O)CCN4CCCCC4)cc3nc3cc(NC(=O)CCN4CCCCC4)ccc23)cc1,21,2,2.57,0.54,0.36
COc1cc(CNc2c3ccc(NC(=O)CCN4CCCC4)cc3nc3cc(NC(=O)CCN4CCCC4)ccc23)cc(OC)c1,32.5,4.57,10.4,3.72,0.35
O=C(CCN1CCCCC1)Nc1ccc2c(NCc3ccc(F)c(F)c3)c3ccc(NC(=O)CCN4CCCCC4)cc3nc2c1,26.5,1.2,2.25,0.52,0.88
O=C(CCN1CCCC1)Nc1ccc2c(NCc3cc(C(F)(F)F)cc(C(F)(F)F)c3)c3ccc(NC(=O)CCN4CCCC4)cc3nc2c1,27.5,6.3,2.61,1.07,0.86
Cc1cccc(CNc2c3ccc(NC(=O)CCN4CCCC4)cc3nc3cc(NC(=O)CCN4CCCC4)ccc23)c1,29.5,1.19,10,3,1
Cc1cccc(CNc2c3ccc(NC(=O)CCN4CCCCC4)cc3nc3cc(NC(=O)CCN4CCCCC4)ccc23)c1,31,0.5,0.77,0.46,0.23
COc1cc(CNc2c3ccc(NC(=O)CCN4CCCCC4)cc3nc3cc(NC(=O)CCN4CCCCC4)ccc23)cc(OC)c1,30,0.37,0.47,0.2,0.44
Cc1cccc(CNc2c3ccc(NC(=O)CCN4CCC(C)CC4)cc3nc3cc(NC(=O)CCN4CCC(C)CC4)ccc23)c1,24,0.57,0.63,0.58,0.39
O=C(CCN1CCCC1)Nc1ccc2c(NCc3ccc(F)c(F)c3)c3ccc(NC(=O)CCN4CCCC4)cc3nc2c1,29.5,2.11,9.75,2.26,0.03
CN(C)c1ccc(Nc2c3ccc(NC(=O)CCN4CCCC4)cc3nc3cc(NC(=O)CCN4CCCC4)ccc23)cc1,28,2.42,2.3,2.53,0.12
